Screening results: PubChem, several laboratories
Compounds with a hit are over-represented: about 2.5% of the library has one in this group of screens.
HCV NS3 hel inh: HCV NS3 helicase inhibition; NS3 helicase DNA unwinding, Cy5 molecular beacon fluorescence; inhibition, % at 10.9 µM; 0.56% of 290,000 active; AID 1800;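 active = inhibition above the mean of all tested compounds plus 3 SD, set per campaign, cut at about 35% in these data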;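 note: 0% = DMSO wells and 100% = thioflavine S control wells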
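assay system = NS3 helicase fragment of HCV | buffer or medium = MOPS pH 6.5, MgCl2, DTT, Tween20, BSA | timing = 60 min unwinding reaction at 25 °C after ATP addition | signal = Cy5 beacon fluorescence read at start and 1 h | read-out basis = % inhibition of unwinding | control set = low DMSO, high thioflavine S at 110 µM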
DSG3 Ab inh: human desmoglein-3 autoantibody binding inhibition; binding (percent of control), % at 10 µM; DSG3-coupled beads, scFv-anti-DSG3-GFP binding, flow cytometry; stronger effect = lower value; 0.48% of 310,000 active; P32926;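 active = binding more than 3 SD below its plate's average and above zero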;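 note: hits lower antibody fragment binding to DSG3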
SUMO1 PPI mod: alters human SUMO1 binding to SIM partners; 0.33% of 360,000 active; AID 602429; SUMO1 binding to a labelled peptide, TR-FRET, 1 h; P63165; inhibition, % at 20 µM; in the data active = inhibition above about 37%
MBD2 DNA inh: inhibitors of human MBD2 binding to methylated oligonucleotide | TR-FRET | inhibition, % at 4.4 µM | 0.31% of 370,000 active; in the data active = inhibition above about 13%
Target sequence (Q9UBB5 whole entry, looked up): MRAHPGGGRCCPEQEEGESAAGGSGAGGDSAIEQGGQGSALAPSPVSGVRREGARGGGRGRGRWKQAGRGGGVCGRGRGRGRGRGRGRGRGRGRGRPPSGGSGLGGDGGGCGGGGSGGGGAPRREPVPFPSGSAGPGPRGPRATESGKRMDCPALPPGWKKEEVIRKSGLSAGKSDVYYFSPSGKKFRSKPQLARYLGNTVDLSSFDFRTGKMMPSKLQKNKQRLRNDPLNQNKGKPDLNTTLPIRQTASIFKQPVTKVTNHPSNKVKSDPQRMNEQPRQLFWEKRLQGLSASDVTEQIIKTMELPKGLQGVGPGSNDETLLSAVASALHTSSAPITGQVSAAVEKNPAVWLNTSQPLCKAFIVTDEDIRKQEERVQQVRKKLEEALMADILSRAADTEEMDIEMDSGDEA
UHRF1 MBD2 ctr: blocks human UHRF1 binding to methylated DNA; Q96T88; UHRF1 binding to methylated oligo, TR-FRET; inhibition, % at 4.4 µM; 0.75% of 370,000 active; AID 687016;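 note: UHRF1 SRA domain binding a hemimethylated CpG hairpin DNA probe; 0% = median of test compound wells and 100% = reference inhibitor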
DNMT1 inh: inhibitors of human DNMT1. inhibition (reported as % activation of signal), % at 10 µM. DNMT1 molecular beacon, Hinp1I cleavage, fluorescence. 0.83% of 360,000 active. P26358; in the data active = inhibition above about 50%
UHRF1 DNA bind: inhibits human UHRF1 binding to methylated oligonucleotide, MBD2 counter-screen; shares compounds with MBD2 DNA inh; TR-FRET; inhibition, % at 4.4 µM; 25% of 1,000 active;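 note: UHRF1 SRA domain binding a labeled hemimethylated CpG hairpin DNA; 0% = vehicle only and 100% = reference inhibitor with vehicle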
MBD2 confirm: confirmation of human MBD2-DBD methylated oligonucleotide binding inhibitors | TR-FRET MBD2-DBD binding to methylated oligonucleotide | shares compounds with MBD2 DNA inh | 26% of 1,000 active | inhibition, % at 4.4 µM | AID 720531; in the data active = inhibition above about 14%
Active calls of the source: *; ? = inconclusive; . = no result shown. Cut-off read from the data, not from the text of the source, unless noted: active = inhibition above about 21%; inactive = the rest.

SMILES	HCV NS3 hel inh	DSG3 Ab inh	SUMO1 PPI mod	MBD2 DNA inh	UHRF1 MBD2 ctr	DNMT1 inh	UHRF1 DNA bind	MBD2 confirm
O=Cc1ccc(N2CCN(S(=O)(=O)c3ccc4c(c3)CC(=O)N4)CC2)cc1	.	.	11	15*	8	-1	9	2
COC(=O)c1ccc(C(=O)OC)c(NC(=S)N2CCCC(CO)C2)c1 (stereo not drawn)	-11	103	-1	24*	1	0	1	4
O=C1C=C(c2ccc(C(=O)O)cc2)C[C@@H](c2ccc3c(c2)OCO3)C1	.	97	-7	16*	17	9	14	8
Cc1cc(OCC(=O)OCC(=O)NC2CCS(=O)(=O)C2)ccc1Cl (stereo not drawn)	.	108	3	6	-2	1	.	.
COc1ccc(/C=c2\sc3nc(=O)c(C)nn3c2=O)c(OC)c1	4	98	15	-3	-6	-1	.	.
Cc1cccc(N2CC(C(=O)Nc3cccc(S(=O)(=O)N4CCCCC4)c3)CC2=O)c1C (stereo not drawn)	.	?	17	81*	4	-2	4	1
Cc1cc(NC(=O)CSc2nc(-c3ccc(Br)cc3)nc3c2c(=O)n(C)c(=O)n3C)no1	6	107	3	.	.	6	.	.
CCC(=O)N1Cc2cc(C(=O)NCC(F)(F)F)nc(-c3cccc(-c4cncnc4)c3)c2[C@H]1CCO	.	.	0	14*	26*	.	2	3
COc1ccc(C2=NS(=O)(=O)N(C)C(C(=O)NCc3ccccn3)=C2)cc1	-1	101	-23	-3	0	-3	.	.
CCn1cc(/C=C(\NC(=O)c2ccccc2OC)C(=O)NCCN2CCOCC2)c2ccccc21	.	99	-1	16*	-1	0	4	1
CCOc1ccc(S(=O)(=O)N2CCC(C(=O)NCc3cccnc3)CC2)cc1C	2	.	-2	2	5	-1	.	.
Cc1cc(C)n2nc(-c3ccc(F)cc3)cc2n1	.	94	-2	28*	-1	2	7	3
CC1=C(C#N)c2nc(N)c(C#N)c(C)c2/C1=C\c1ccc(C)cc1	11	.	.	.	.	.	.	.
CC(C)CC(=O)Nc1ccc2oc(-c3cccnc3)nc2c1	2	97	-2	3	-5	-2	.	.
O=C(Nc1ccc(C(=O)N2CCCC2)cc1)C1CCCC1	.	106	3	0	-4	8	.	.
COCC(C)NS(=O)(=O)c1ccc(NC(=O)C(Cc2ccccc2)NC(N)=O)cc1 (stereo not drawn)	1	97	0	3	3	3	.	.
Cn1cccc1CC(=O)NN=C/C=C\c1ccco1	.	.	.	66*	85*	.	5	7
Cc1c[n+]([O-])n(-c2ccc(C(=O)O)cc2)n1	-4	94	20	15*	21	7	10	6
COc1cc2cc(CCCOC(=O)c3ccc(C(F)(F)F)cc3)oc(=O)c2cc1OC	.	100	-6	20*	2	13	2	8
CCNC(=O)C1(C)CCN(Cc2ccc(OC(F)(F)F)cc2)C1 (stereo not drawn)	.	.	-5	29*	1	-8	11	6
O=Cc1cn(-c2ccccc2)nc1-c1ccc2c(c1)OCCO2	-12	105	0	2	0	-1	.	.
COC(=O)C1=CN(c2cccc(OCc3ccccc3)c2)C(N)=C(C#N)C1c1ccccc1 (stereo not drawn)	.	.	-5	-5	1	.	.	.
O=C(CCCNC(=O)c1ccc(Cl)cc1)Nc1cccc(F)c1	-6	.	2	3	-1	2	.	.
